The list is not random: actives were taken first. Their share in the collection is about 3.5%.
MrgX1 antagonist: antagonists of human MrgX1 receptor, primary screen, HEK293 cells, Fluo-4 calcium flux; Mas-related G-protein coupled receptor member X1 (Homo sapiens), Q96LB2; BAM8-22 antagonism; active compounds read low; B-score at 10 µM; actives 1.3% (n = 310,000); AID 588676, 2011;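 active means calcium-response B-score plate-corrected more than 3 library SD below zero, starting fluorescence within 5 deviations, no agonist response on first addition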;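 further: peak minus trough fluorescence over baseline after final BAM8-22 challenge near maximal dose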
Target sequence (Q96LB2 whole entry, looked up): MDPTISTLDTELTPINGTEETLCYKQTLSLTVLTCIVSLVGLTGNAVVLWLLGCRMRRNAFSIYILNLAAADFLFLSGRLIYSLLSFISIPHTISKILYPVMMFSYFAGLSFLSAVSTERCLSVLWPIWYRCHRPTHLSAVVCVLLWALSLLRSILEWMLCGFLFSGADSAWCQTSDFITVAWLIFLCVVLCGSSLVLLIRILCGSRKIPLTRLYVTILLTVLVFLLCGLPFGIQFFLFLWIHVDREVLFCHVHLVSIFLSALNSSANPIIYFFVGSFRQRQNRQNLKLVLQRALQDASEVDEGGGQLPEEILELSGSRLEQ
RGS4 block: RGS4 inhibitors, primary screen, cell-based, HEK293 M3R inducible RGS4, calcium flux; Fluo-4 calcium flux; active compounds read high; triggered by carbachol at its EC20; actives 0.45% (n = 310,000); AID 463165, 2010; B-score at 10 µM; Regulator of G-protein signaling 4 (Homo sapiens), P49798;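 active means B-score, a plate-corrected calcium signal, over three deviations above library mean, with baseline fluorescence within five deviations of library mean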;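 further: RGS4 expression induced by doxycycline in cells with stable M3 receptor; B-score is computed from the integrated fluorescence ratio over baseline after carbachol; higher B-score means a larger calcium signal and so more RGS4 inhibition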
RGS4 pot: RGS4 potentiators or activators, primary screen, cell-based, HEK293 M3R inducible RGS4, calcium flux; actives 0.92% (n = 310,000); B-score at 10 µM; carbachol calcium flux Fluo4; active compounds read low;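 active means B-score of the integrated calcium signal more than 4 SD below the library mean, with starting fluorescence not abnormally high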;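 further: negative B-score means reduced calcium response which marks RGS4 activation or potentiation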
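Assay system: Inducible-RGS4 HEK293 cells carrying M3 receptor | Schedule: Compound preincubation 20 min at room temperature before agonist | Signal: Kinetic calcium fluorescence imaging with Fluo4-AM dye, 2 µM | Read-out basis: B score from integrated fluorescence ratio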
MrgX1 agonist: agonists of human MrgX1 receptor, primary screen, HEK293 cells, Fluo-4 calcium flux; Mas-related G-protein coupled receptor member X1 (Homo sapiens), Q96LB2; Fluo-4 calcium fluorescence, agonist mode; active compounds read high; B-score at 10 µM; actives 0.44% (n = 310,000); AID 588627, 2011;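 active means calcium response B-score plate-corrected fluorescence ratio at least 3 library SD, with starting fluorescence B-score inside 5 SD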
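System: HEK293 cells stably expressing human MrgX1 receptor; Dosing: test compound in the initial addition of three; Schedule: overnight plating, then 30 min 37 °C plus 30 min room-temperature dye loading; Detection: kinetic calcium dye fluorescence, Fluo-4 NW; Controls: per-plate positive and negative controls for Z′ factor.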
MrgX1 PAM: positive allosteric modulators of MrgX1, primary screen, HEK293 cells, Fluo-4 calcium flux; B-score at 10 µM; FDSS; active compounds read high; Mas-related G-protein coupled receptor member X1 (Homo sapiens), Q96LB2; actives 0.63% (n = 310,000);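 active means plate-corrected calcium response at least 3 library SD above typical, normal starting fluorescence, not activating the receptor alone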;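 further: compound read alongside a low EC10 to EC30 dose of BAM8-22 agonist; peak minus trough fluorescence over baseline measured at the second addition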
Starred values were filed as active, the others as inactive; i = inactive; x = not tested or not shown.

SMILES	MrgX1 antagonist	RGS4 block	RGS4 pot	MrgX1 agonist	MrgX1 PAM
Cc1ccc2c(c1)COc1c3ccc(C(=O)NC(C)C)cc3nn1-2	i	i	i	i	i
CCCCN(C)CC(O)Cn1cc(/C=C/C(=O)c2ccc(C)cc2)c2ccccc21 (stereo not drawn)	-5.43*	i	i	i	i
O=C1N2CCCc3cccc(c32)C12Nc1ccccc1S2 (stereo not drawn)	x	i	i	x	x
Cc1ccsc1CN(C)CC(=O)Nc1ccc([N+](=O)[O-])cc1Cl	i	i	-8.5*	i	i
O=C(NC1CCCCC1)C(c1ccc(F)cc1)N(CCc1ccccc1)C(=O)CN1C(=O)c2ccccc2S1(=O)=O (stereo not drawn)	-8.91*	i	i	i	i
Cc1cccc(N2CCN(C(=O)c3cn(C)c(=O)c4c3c3ccccc3n4C)CC2)c1C	i	i	i	i	9.52*
N#Cc1c2ccc(OCC(=O)NCc3ccco3)cc2n2ccccc12	i	i	i	i	i
CCN(CC(=O)NCc1cccs1)C(=O)C1CC(=O)N(c2ccc(OC)cc2OC)C1 (stereo not drawn)	-4.85*	i	i	i	i
COc1ccc(S(=O)(=O)N2CCOC23CCN(S(=O)(=O)c2cc(C)ccc2OC)CC3)cc1	i	i	i	i	i
Cn1c(CCNC(=O)c2ccco2)nc2cc(NC(=O)C3CCCCC3)ccc21	i	i	i	i	i
CC(=O)O[C@@H]1C[C@H]2C(C)(C)C(=O)C=C[C@]2(C)[C@H]2CC[C@@]3(C)[C@H](c4ccoc4)OC(=O)[C@H]4O[C@]43[C@@]21C	i	i	i	i	9.75*
Cc1ccc(NC(=O)CO/N=C/c2ccc(N(C)C)cc2)cc1	-4.76*	i	i	i	i
O=C(COc1ccc(Cl)cc1)NNC(=S)NCc1ccccc1	i	i	i	i	i
COc1cccc(C2=CC(c3ccc(OC)c(OC)c3OC)n3nnnc3N2)c1 (stereo not drawn)	i	i	i	i	i
Nc1c(C(=O)N/N=C/c2ccccc2Cl)oc2nc(-c3ccccc3)cc(-c3ccco3)c12	-7.66*	i	i	i	i
CCCN1CCc2c(sc(NC(=S)NC(=O)c3ccccc3)c2C#N)C1	i	i	i	79.6*	i
C#CCOCCOCCOCCNc1nc(N2CCN(C(=O)CCCCCCCCCCNC(=O)[C@H]([C@@H](C)CC)n3cc(CCCCN=C(N)N)nn3)CC2)nc(N2CCN(C(=O)CCCCCCCCCCNC(=O)[C@H]([C@@H](C)CC)n3cc(CCCCN=C(N)N)nn3)CC2)n1	i	x	x	38.5*	i
COC(=O)c1c(NC(=O)CSc2nnc(-c3ccco3)n2C)sc(C)c1C	i	i	i	i	i
N#Cc1c2ccc(O)cc2n2ccccc12	i	i	i	46.1*	i
CC(Oc1ccc(Cl)cc1Cl)c1nc(-c2ccc(NC(=O)c3cccnc3)cc2)no1 (stereo not drawn)	i	i	-7.86*	i	i
CCN(CC)C(=O)COC(=O)C1=NN(c2cc(C)ccc2C)C(=O)CC1	-5.47*	i	i	i	i
CN1CCN(C(=O)Nc2cccc(-c3ccccc3)c2)CC1	i	i	i	i	i
O=C(/C=C/c1ccccc1Cl)Nc1ccc(-c2nnc3n2CCCCC3)cc1	i	i	-8.12*	i	i
O=S(=O)(Cc1ccccc1)N1CCN(Cc2ccc(F)cc2Cl)CC1	i	i	i	i	i
CNc1c(NS(=O)(=O)c2ccc(Cl)s2)c(=O)oc2ccccc12	i	i	i	i	i
SMILES	MrgX1 antagonist	RGS4 block	RGS4 pot	MrgX1 agonist	MrgX1 PAM
COC(=O)c1cnc(Oc2ccc(NC(=O)NC(=O)c3ccccc3Cl)cc2)cc1C(F)(F)F	i	i	i	i	i
COc1ccc(C(=O)NCC2(c3ccccc3)CCCC2)c(OC)c1	-10.5*	i	i	i	10.5*
CC(C)CC(=O)O/N=C1\C(=O)N(Cc2ccc(Cl)cc2)c2ccc([N+](=O)[O-])cc21	i	6.38*	i	i	i
CCOc1cc(CNCc2cccs2)ccc1OCC(=O)NC(C)(C)C	i	i	i	i	i
CCOc1ccc(S(=O)(=O)N(C)CC(=O)NCc2ccccn2)cc1Cl	i	i	i	i	i
Cc1ccc(NC(=O)CN2CCC(NC(=O)c3ccccc3F)CC2)cc1C	i	i	i	i	i

Compound activity deposited in PubChem by Johns Hopkins Ion Channel Center.
